Results published in the array DNA melting data of Ke et al. (doi:10.1101/2024.01.08.574731).

Experiments:
[1] = folding enthalpy; higher = less favourable; fluorescence melt of hairpins on a sequencing array, two-state fit; conditions: sodium 0.088 M
Procedure, shortened: (§1)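 In 50 mM Na-HEPES pH 8.0 containing 25 mM NaCl, hairpins from the library on a sequenced MiSeq flow cell were imaged for Cy3 fluorescence at 2.5 °C steps up to 60 °C, with Cy3 and quencher oligos annealed. After normalisation to pre-quench Cy3 and to control constructs, two-state fits with bootstrapping gave melting temperature and folding enthalpy. Four replicates were combined by inverse-variance weighting, and fitted temperatures were shifted up by 9.35 °C to match UV melts.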

[2] = melting temperature; fluorescence melt of hairpins on a sequencing array, two-state fit, raised by 9.35 °C to match UV melts; conditions: sodium 0.088 M
Procedure, shortened: as §1

Sequence | folding enthalpy [1] [kcal/mol] | Tm [2] [°C]
GGGATTGGAAACAATCTC (.(((((....))))).) | -28.3 | 45.3
GGGATTGGAAACAGTTCC ((.(.((....)).).)) | -16.6 | 34.3
GGGATTGGAAACGATCTC (.(((.(....).))).) | -15.3 | 31.4
GGGCAAACGAAAGTTCCC (((..(((....)))))) | -19.5 | 35.6
GGGCAACGAAAGTTTCCC (((.(((....))).))) | -32.1 | 47.4
GGGCACCGAAAGGTCCC (((.(((....)))))) | -34 | 54.5
GGGCACGAAAGTGCGCCC ((((((....)))..))) | -11.8 | 54.9
GGGCACGAAAGTGGACCC ((((((....)))..))) | -17.9 | 53.6
GGGCACGGAAACGCACCC (((..((....))..))) | -20.2 | 35.6
GGGCACGGAAACGTACCC (((.(((....))).))) | -40.1 | 51.4
GGGCACGGAAACGTGCTC (.(((((....))))).) | -14.6 | 63.2
GGGCACGGAAACGTGTCC ((.((((....)))).)) | -40.8 | 63.4
GGGCAGAAATGCCC (((((....))))) | -24 | 65.2
GGGCAGCGAAAGCTCCCC (((.(((....))).))) | -18.3 | 56.3
GGGCAGCGAAAGCTTCCC (((.(((....))).))) | -38.7 | 55.8
GGGCAGGGAAACCCGCCC ((((.((....)).)))) | -38.2 | 60
GGGCAGGGAAACCTACCC (((.(((....))).))) | -29.2 | 45.5
GGGCATCCGAAAGGACCC (((..(((....)))))) | -18.3 | 38.6
GGGCATCGAAAGATACCC (((.(((....))).))) | -31.6 | 49.5
GGGCATGCGAAAGCACCC (((..(((....)))))) | -18.6 | 42.3
GGGCATGGAAACATACCC (((.(((....))).))) | -31.8 | 44.1
GGGCATGGAAACGTGCCC (((((.(....).))))) | -50.3 | 60
GGGCCACGAAAGTGCCC (((.(((....)))))) | -21.9 | 61.6

Sequence | folding enthalpy [1] [kcal/mol] | Tm [2] [°C]
GGGCCCACGAAAGTGCCC (((..(((....)))))) | -18.8 | 50.4
GGGCCCGAAAGGGAGCCC ((((((....)))..))) | -23.8 | 62.3
GGGCCCGGAAACGGACCC (((.(((....))).))) | -39.3 | 58.8
GGGCCGCGAAAGCGTCCC (((.(((....))).))) | -20.4 | 65.8
GGGCCGGGAAACCGACCC (((.(((....))).))) | -43.9 | 57.5
GGGCCGGGAAACCGGTCC ((.((((....)))).)) | -38.3 | 68.8
GGGCCTACGAAAGTACCC (((..(((....)))))) | -9.06 | 34.7
GGGCCTCGAAAGAGCCC (((.(((....)))))) | -37.9 | 62.3
GGGCCTCGAAAGAGCCCC (((.(((....))).))) | -15.7 | 57.2
GGGCCTGGAAACAAGCCC ((((.((....)).)))) | -33.3 | 47.4
GGGCGACGAAAGTCTCCC (((.(((....))).))) | -43.2 | 53.6
GGGCGAGCGAAAGCTCCC (((..(((....)))))) | -13.1 | 50.5
GGGCGAGGAAACCCGCCC (((((.(....).))))) | -34.7 | 64.5
GGGCGATCGAAAGATCCC (((..(((....)))))) | -17.1 | 48.6
GGGCGCCGAAAGGCCCCC (((.(((....))).))) | -14 | 65.5
GGGCGCCGAAAGGCTCCC (((.(((....))).))) | -25.7 | 60.7
GGGCGCGAAAGCGTACCC ((((((....)))..))) | -13.1 | 56.3
GGGCGCGAAAGCGTTCCC ((((((....)))..))) | -13.7 | 52.3
GGGCGGCGAAAGCCCCCC (((.(((....))).))) | -16.6 | 63.9
GGGCGGGGAAACCCACCC (((.(((....))).))) | -40.7 | 54.6
GGGCGGGGAAACTCGCCC (((((.(....).))))) | -41.3 | 67.4
GGGCGTGCGAAAGCACCC (((..(((....)))))) | -13 | 54.4
GGGCGTGGAAACACGTCC ((.((((....)))).)) | -36.1 | 62.1

Sequence | folding enthalpy [1] [kcal/mol] | Tm [2] [°C]
GGGCGTGGAAACGCGCCC (((((.(....).))))) | -22.5 | 68.3
GGGCTAGGAAACTAGTCC ((.((((....)))).)) | -37.6 | 52.4
GGGCTAGGAAACTGGCCC ((((.((....)).)))) | -41.4 | 58.2
GGGCTCGAAAGAGAACCC ((((((....)))..))) | -19.5 | 45.2
GGGCTCGAAAGAGACCC ((((((....))).))) | -20.9 | 66.8
GGGCTCGAAAGAGCACCC ((((((....)))..))) | -12.2 | 58.1
GGGCTCGGAAACGGGTCC ((.(.((....)).).)) | -34.5 | 48.6
GGGCTGGGAAACCGGCCC ((((.((....)).)))) | -29.2 | 67.2
GGGCTGGGAAACCGGCTC (.((.((....)).)).) | -19.7 | 49.1
GGGCTTCCGAAAGGACCC (((..(((....)))))) | -23.4 | 39.9
GGGCTTCGAAAGAATCCC (((.(((....))).))) | -33 | 46.4
GGGCTTGCGAAAGCACCC (((..(((....)))))) | -15.8 | 45.6
GGGCTTGGAAACAAGTCC ((.((((....)))).)) | -50.9 | 54.6
GGGCTTGGAAACGAGTCC ((.((.(....).)).)) | -32.8 | 43.9
GGGGAAGGAAACTCCCCC ((((.((....)).)))) | -24.8 | 46.9
GGGGACCGAAAGGTTCCC (((.(((....))).))) | -43.5 | 66.3
GGGGACGAAAGTCAGCCC ((((((....)))..))) | -15.4 | 49.5
GGGGACGAAAGTCGTCCC ((((((....)))..))) | -20.8 | 61.3
GGGGACGAAAGTCTCCC ((((((....))).))) | -23.9 | 60
GGGGACGAAAGTCTCCCC ((((((....)))..))) | -14.3 | 58.2
GGGGACGGAAACATCCCC (((((.(....).))))) | -32.8 | 47
GGGGACGGAAACGCCCCC ((((.((....)).)))) | -26.1 | 57.9
GGGGAGGCGAAAGCCCCC (((..(((....)))))) | -14.2 | 64.5

Sequence | folding enthalpy [1] [kcal/mol] | Tm [2] [°C]
GGGGAGGGAAACCTCCTC (.(((((....))))).) | -15.6 | 53.4
GGGGATCGAAAGATACCC (((.(((....))).))) | -43.2 | 62.3
GGGGATGGAAACGTTCCC (((.(.(....).).))) | -30 | 39
GGGGCAGGAAACCACCCC ((((..(....)..)))) | -28.6 | 36.6
GGGGCAGGAAACTACCCC ((((.((....)).)))) | -29.4 | 49
GGGGCAGGAAACTGCCTC (.(((((....))))).) | -13.1 | 59.6
GGGGCAGGAAACTGCTCC ((.((((....)))).)) | -36.6 | 60.2
GGGGCCACGAAAGTGCCC (((..(((....)))))) | -26.2 | 60
GGGGCCGAAAGGCATCCC ((((((....)))..))) | -13.9 | 54.9
GGGGCCGAAAGGCTGCCC ((((((....)))..))) | -14.2 | 46.4
GGGGCTGGAAACGGTCCC (((.(.(....).).))) | -33 | 49.6
GGGGGAGGAAACCCCCCC (((((.(....).))))) | -20.1 | 55.1
GGGGGCGAAAGCCAGCCC ((((((....)))..))) | -14.1 | 51.8
GGGGGCGAAAGCCATCCC ((((((....)))..))) | -13.5 | 51.5
GGGGGCGGAAACGTCCCC ((((.((....)).)))) | -22.5 | 67.4
GGGGGTGGAAACACCTCC ((.((((....)))).)) | -29.1 | 54.9
GGGGTACGAAAGTATCCC (((.(((....))).))) | -33.5 | 58
GGGGTAGGAAACTGCTCC ((.(.((....)).).)) | -29.9 | 35.9
GGGGTCGAAAGACACCC ((((((....))).))) | -18.2 | 63.1
GGGGTCGAAAGACTCCC ((((((....))).))) | -30.9 | 57
GGGGTCGGAAACGACCTC (.(((((....))))).) | -14.1 | 61.4
GGGGTGACGAAAGTCCCC (((..(((....)))))) | -31.8 | 56
